Tests used:
AsDcpS [1] = target: T1, AsDcpS (Ascaris suum, UniProt D3K0N9); assay: HPLC analysis of cap analog hydrolysis by recombinant DcpS; type: biochemical, A. suum; conditions: 15 μM substrate; for Hydrolysis by DcpS (HPLC): up to 24 h
CeDcpS [2] = target: T2, CeDcpS (Caenorhabditis elegans, UniProt G5EFS4); assay: HPLC analysis of cap analog hydrolysis by recombinant DcpS; type: biochemical, C. elegans; conditions: 15 μM substrate; for Hydrolysis by DcpS (HPLC): up to 24 h
T2 sequence (G5EFS4 1-311): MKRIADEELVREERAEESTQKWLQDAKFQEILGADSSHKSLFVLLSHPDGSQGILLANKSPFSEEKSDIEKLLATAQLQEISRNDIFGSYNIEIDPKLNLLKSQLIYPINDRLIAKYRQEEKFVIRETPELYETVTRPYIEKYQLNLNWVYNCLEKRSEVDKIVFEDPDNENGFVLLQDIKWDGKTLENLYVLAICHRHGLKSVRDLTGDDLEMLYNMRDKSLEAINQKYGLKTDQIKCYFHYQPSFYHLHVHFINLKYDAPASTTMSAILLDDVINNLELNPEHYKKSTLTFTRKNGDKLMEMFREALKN
Method in brief: (§1)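 His-tagged recombinant enzyme was expressed in E. coli and purified by Ni-NTA and gel filtration. Cap analog (15 μM) was preincubated 10 min, then DcpS was added at 0.02 or 0.2 μM. Buffers were Tris/MgAc/(NH4)2SO4 at 37 °C, or Tris/KCl/EDTA/DTT at 20 °C. Aliquots were taken at 5–60 min and 24 h and heat-stopped (97 °C, 2.5 min). Reverse-phase HPLC used a methanol/KH2PO4 gradient with A260 and fluorescence detection. Products were identified by retention time, and % substrate hydrolyzed was recorded.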

HsDcpS [3] = target: T3, HsDcpS (Homo sapiens, UniProt Q96C86); assay: as above; type: biochemical; conditions: for Hydrolysis by DcpS (HPLC, Figure 3): 60 min or 24 h; for Hydrolysis by DcpS (HPLC): up to 24 h
T3 sequence (Q96C86 1-337): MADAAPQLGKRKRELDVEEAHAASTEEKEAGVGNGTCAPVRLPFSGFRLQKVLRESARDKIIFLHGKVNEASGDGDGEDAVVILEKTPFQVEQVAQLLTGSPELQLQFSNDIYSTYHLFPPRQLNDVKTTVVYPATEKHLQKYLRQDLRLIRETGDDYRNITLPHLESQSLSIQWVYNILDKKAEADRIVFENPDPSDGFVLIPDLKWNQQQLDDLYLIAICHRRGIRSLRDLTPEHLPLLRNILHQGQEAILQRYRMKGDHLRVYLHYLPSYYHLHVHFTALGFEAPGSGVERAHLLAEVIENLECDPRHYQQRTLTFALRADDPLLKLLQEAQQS
Method in brief: as §1

AsDcpS [4] = target: T1, AsDcpS; assay: Fluorescence titration; type: binding, A. suum; conditions: for Equilibrium association constant KAS, AsDcpS: 20 °C, 50 mM Tris HCl, 200 mM KCl, 0.5 mM EDTA, 1 mM DTT, pH 7.6
CeDcpS [5] = target: T2, CeDcpS; assay: Fluorescence titration; type: binding, C. elegans; conditions: for Equilibrium association constant KAS, CeDcpS: 20 °C, 50 mM Tris HCl, 200 mM KCl, 0.5 mM EDTA, 1 mM DTT, pH 7.6
Method in brief: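 His-tagged CeDcpS was expressed in E. coli and purified by Ni-NTA and gel filtration. Binding was read as quenching of intrinsic Trp fluorescence using time-synchronized titration. Ligand solutions of increasing concentration (5 μM–2 mM) were added to 0.2 μM initial protein. Excitation was 280 nm and emission 340 nm, corrected for dilution and inner filter. KAS was fitted by non-linear regression and reported as a weighted average of 3–5 titrations.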

ScDcpS [6] = target: T4, ScDcpS (Saccharomyces cerevisiae, UniProt Q06151); assay: HPLC analysis of cap analog hydrolysis by recombinant DcpS; type: biochemical, S. cerevisiae; conditions: 15 μM substrate; for Hydrolysis by DcpS (HPLC): up to 24 h
Method in brief: as §1

HsDcpS [7] = target: T3, HsDcpS; assay: Inhibition of DcpS hydrolysis of m^7GpppG, HPLC; type: biochemical
HsDcpS [8] = target: T3, HsDcpS; assay: Fluorescence titration; type: binding; conditions: ratio of KAS values
ScDcpS [9] = target: T4, ScDcpS; assay: Inhibition of DcpS hydrolysis of m^7GpppG, HPLC; type: biochemical, S. cerevisiae
Method in brief: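 Yeast DcpS (His-tagged, E. coli-expressed, Ni-NTA plus gel filtration) used at 0.10 μM to give 50% uninhibited conversion in 10 min. Substrate m7GpppG 15 μM; test compound 0.1–50 μM; buffer 50 mM Tris HCl, 200 mM KCl, 0.5 mM EDTA, 1 mM DTT, pH 7.6; 20 °C. Stopped at 97 °C for 2.5 min, analysed by reverse-phase HPLC. IC50 from substrate-conversion plot; Ki via tight-binding competitive equation.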

AsDcpS [10] = target: T1, AsDcpS; assay: Inhibition of DcpS hydrolysis of m^7GpppG, HPLC; type: biochemical, A. suum
HsDcpS [11] = target: T3, HsDcpS; conditions: 20 °C, 50 mM Tris HCl, 200 mM KCl, 0.5 mM EDTA, 1 mM DTT, pH 7.6; cited from earlier work
CeDcpS [12] = target: T2, CeDcpS; assay: Inhibition of DcpS hydrolysis of m^7GpppG, HPLC; type: biochemical, C. elegans
Method in brief: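 Recombinant His-tagged C. elegans DcpS was expressed in E. coli and purified by Ni-NTA and gel filtration. Enzyme at 0.02 μM, m7GpppG 15 μM, test compound 0.1–50 μM, in 50 mM Tris HCl, 200 mM KCl, 0.5 mM EDTA, 1 mM DTT, pH 7.6. Preincubated 10 min, reacted 10 min at 20 °C, heat-stopped, products by reverse-phase HPLC. IC50 taken from conversion versus concentration; Ki from tight-binding competitive equation.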

[13] = tested on: recombinant C. elegans decapping scavenger; assay: Competitor inhibition of CeDcpS hydrolytic activity; type: biochemical
ScDcpS [14] = target: T4, ScDcpS; conditions: substrate of ScDcpS; cited from earlier work
CeDcpS [15] = target: T2, CeDcpS; conditions: substrate of CeDcpS; cited from earlier work
[16] = condition (2): 20 °C, pH 7.6, 0.02 μM DcpS
[17] = condition (2): 20 °C, pH 7.6, 15 μM substrate, 0.02 μM DcpS
[18] = condition (1): 37 °C, pH 8.0, 0.02 or 0.2 μM DcpS
[19] = condition (2): 20 °C, pH 7.6, 0.2 μM DcpS
[20] = condition (1): 37 °C, pH 8.0, 15 μM substrate, 0.02 or 0.2 μM DcpS
[21] = condition (2): 20 °C, pH 7.6, 15 μM substrate, 0.2 μM DcpS
[22] = condition (2), 0.02 μM DcpS, Figure 3
[23] = after 60 min, 20 °C, pH 7.6, 0.02 μM DcpS

T4 sequence (Q06151 whole entry): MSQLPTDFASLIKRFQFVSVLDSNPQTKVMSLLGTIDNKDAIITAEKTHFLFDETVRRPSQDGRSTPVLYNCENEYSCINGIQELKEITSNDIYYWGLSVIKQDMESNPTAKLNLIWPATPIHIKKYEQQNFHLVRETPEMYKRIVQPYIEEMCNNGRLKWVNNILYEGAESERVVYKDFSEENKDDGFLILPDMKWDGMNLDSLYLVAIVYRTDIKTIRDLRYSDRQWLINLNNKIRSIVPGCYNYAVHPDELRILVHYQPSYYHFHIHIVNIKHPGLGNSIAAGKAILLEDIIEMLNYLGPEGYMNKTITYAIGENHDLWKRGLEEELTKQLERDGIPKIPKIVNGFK
T1 sequence (D3K0N9 whole entry): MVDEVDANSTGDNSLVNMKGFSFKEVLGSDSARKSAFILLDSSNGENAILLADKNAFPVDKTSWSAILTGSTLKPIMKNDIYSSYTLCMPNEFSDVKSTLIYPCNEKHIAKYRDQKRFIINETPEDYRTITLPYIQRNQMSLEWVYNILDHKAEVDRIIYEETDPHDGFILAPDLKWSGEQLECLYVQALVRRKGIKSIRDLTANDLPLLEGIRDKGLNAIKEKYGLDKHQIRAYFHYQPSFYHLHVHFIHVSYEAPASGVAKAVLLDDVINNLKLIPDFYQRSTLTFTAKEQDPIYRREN

SMILES	Hydrolysis by DcpS (HPLC, Figure 3) (AsDcpS [1]; [16])	Hydrolysis by DcpS (HPLC, Figure 3) (CeDcpS [2]; [16])	Hydrolysis by DcpS (HPLC) (AsDcpS [1]; [18])	Hydrolysis by DcpS (HPLC) (AsDcpS [1]; [19])	Hydrolysis by DcpS (HPLC) (CeDcpS [2]; [18])	Hydrolysis by DcpS (HPLC) (CeDcpS [2]; [19])	Equilibrium association constant KAS, AsDcpS (AsDcpS [4])	Equilibrium association constant KAS, CeDcpS (CeDcpS [5])	Hydrolysis by DcpS (HPLC) (HsDcpS [3]; [20])	Hydrolysis by DcpS (HPLC) (HsDcpS [3]; [21])	Hydrolysis by DcpS (HPLC) (ScDcpS [6]; [18])	Hydrolysis by DcpS (HPLC) (ScDcpS [6]; [19])	other results
Nc1nc2c(ncn2[C@@H]2O[C@H](COP(=O)(O)OP(=O)(O)OP(=O)(O)OC[C@H]3O[C@@H](n4cnc5c(=O)[nH]c(N)nc54)[C@H](O)[C@@H]3O)[C@@H](O)[C@H]2O)c(=O)[nH]1 [GpppG]	does not occur	much slower as compared to m^7GpppG											Hydrolysis by DcpS (HPLC, Figure 3) (HsDcpS [3]; [17]): does not occur
CN(C)c1nc2c(c(=O)[nH]1)[n+](C)cn2[C@@H]1O[C@H](COP(=O)(O)OP(=O)(O)O)[C@@H](O)[C@H]1O [m3^2,2,7GDP, 2,2,7-trimethylguanosine diphosphate]			not degraded	resistant to cleavage	not degraded	resistant to cleavage	0.53 ± 0.16 µM⁻¹	1.44 ± 0.26 µM⁻¹	not degraded	resistant to cleavage	not degraded	resistant to cleavage	
CN(C)c1nc2c(c(=O)[nH]1)[n+](C)cn2[C@@H]1O[C@H](COP(=O)(O)O)[C@@H](O)[C@H]1O [m3^2,2,7GMP]							0.28 ± 0.27 µM⁻¹	2.88 ± 0.67 µM⁻¹					
CN(C)c1nc2c(c(=O)[nH]1)[n+](C)cn2[C@@H]1O[C@H](COP(=O)(O)OP(=O)(O)OP(=O)(O)O)[C@@H](O)[C@H]1O [m3^2,2,7GTP]	have activity	have activity											
C[n+]1cn([C@@H]2O[C@H](COP(=O)(O)OP(=O)([O-])O)[C@@H](O)[C@H]2O)c2nc(N)[nH]c(=O)c21 [m^7GDP, 7-methylguanosine diphosphate]			not degraded	resistant to cleavage	not degraded	resistant to cleavage			not degraded	resistant to cleavage	not degraded	resistant to cleavage	IC50 (HsDcpS [7]): 4170 ± 500 nM; Fold higher affinity of human DcpS compared to m^7GMP (HsDcpS [8]): 6 fold; Kd (AsDcpS [4]): 5.4 nM; IC50 (ScDcpS [9]): 3950 ± 230 nM; Ki (ScDcpS [9]): 36 ± 2 nM; IC50 (AsDcpS [10]): 1440 ± 110 nM; Kd (CeDcpS [5]): 10.3 nM; Equilibrium association constant KAS, HsDcpS (HsDcpS [11]): 114 ± 8 µM⁻¹; IC50 (CeDcpS [12]): 2170 ± 130 nM; Ki (CeDcpS [12]): 156 ± 20 nM
C[n+]1cn([C@@H]2O[C@H](COP(=O)(O)O)[C@@H](O)[C@H]2O)c2nc(N)[nH]c(=O)c21 [m^7GMP, 7-methylguanosine monophosphate]							26.35 ± 1.84 µM⁻¹	8.00 ± 0.65 µM⁻¹					Competitor concentration for 50% inhibition, fold higher than for m^7GDP [13]: about 20 fold; Equilibrium association constant KAS, HsDcpS (HsDcpS [11]): 19 ± 1 µM⁻¹
Cn1c[n+]([C@@H]2O[C@H](COP(=O)([O-])OP(=O)(O)OP(=O)(O)O)[C@@H](O)[C@H]2O)c2nc(N)[nH]c(=O)c21 [m^7GTP]	efficiently hydrolyzed	efficiently hydrolyzed											Rate of degradation by HsDcpS, fold slower than by AsDcpS and CeDcpS (HsDcpS [3]; [22]): 2 fold; Hydrolysis by DcpS (HPLC, Figure 3) (HsDcpS [3]; [17]): efficiently hydrolyzed
Cn1c[n+]([C@@H]2O[C@H](COP(=O)(O)OP(=O)([O-])OP(=O)(O)OC[C@H]3O[C@@H](n4cnc5c(=O)[nH]c(N)nc54)[C@H](O)[C@@H]3O)[C@@H](O)[C@H]2O)c2nc(N)[nH]c(=O)c21 [m^7GpppG]			very fast		very fast				very fast		very fast		Extent of decapping (% of hydrolyzed substrate) (AsDcpS [1]; [23]): 95%; Time to complete conversion of the substrate to products (AsDcpS [1]; [19]): less than 3 minutes; Extent of decapping (% of hydrolyzed substrate) (CeDcpS [2]; [23]): 95%; Time to complete conversion of the substrate to products (CeDcpS [2]; [19]): less than 3 minutes; Km (ScDcpS [14]): 0.14 µM; Extent of decapping (% of hydrolyzed substrate) (HsDcpS [3]; after 60 min, 20 °C, pH 7.6, 15 μM substrate, 0.02 μM DcpS): 95%; Cleavage efficiency by HsDcpS, fold higher than m^7GTP (HsDcpS [3]; [22]): ~ 2 fold; Time to complete conversion of the substrate to products (HsDcpS [3]; [21]): less than 3 minutes; Time to complete conversion of the substrate to products (ScDcpS [6]; [19]): less than 3 minutes; Km (CeDcpS [15]): 1.17 ± 0.14 µM
C[n+]1cn([C@@H]2O[C@H](COP(=O)(O)OP(=O)(O)OP(=O)(O)OC[C@H]3O[C@@H](n4c[n+](C)c5c(=O)[nH]c(N)nc54)[C@H](O)[C@@H]3O)[C@@H](O)[C@H]2O)c2nc(N)[nH]c(=O)c21 [m^7Gpppm^7G]				significantly slower than that of m^7GpppG		significantly slower than that of m^7GpppG				significantly slower than that of m^7GpppG		significantly slower than that of m^7GpppG	

Source: article PMC3495079 (Biochemistry, 2012)
